The text below walks through data of ChEMBL document CHEMBL2069213, “Synthesis and evaluation of small libraries of triazolylmethoxy chalcones, flavanones and 2-aminopyrimidines as inhibitors of mycobacterial FAS-II and PknG” (Bioorg Med Chem, 2012).

In brackets after ≈: the same amount, converted by molar mass. Activity calls are given as the source filed them. No cut-off for these calls is given here. Bounds are passed on as bounds.

In data set [1] the test system is Mycolicibacterium aurum. Description: Growth inhibition of Mycobacterium aurum expressing Mycobacterium tuberculosis H37Rv kas operon in fusion Escherichia coli lacZ gene at 100 uM incubated for 12 hrs. The class given is functional. To be noted: read-out: GI.
A short description of data set [2]: Toxicity against macrophages incubated for 48 hrs by resazurin dye reduction assay. The class given is cell-based, Macrophage. A digest of the protocol: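 Macrophages from subconfluent monolayers seeded ~1 × 10^6 cells/well in RPMI-1640; compounds 100 to 12.5 µM, 48 h at 37 °C, 5% CO2; resazurin added for 4 h, fluorescence 535/590 nm read against untreated wells as % viability; CC50 taken from viability-versus-concentration plot; triplicates.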

In data set [3] the test system is Mycolicibacterium aurum. As to the kind of experiment: Inhibition of FAS2 in recombinant Mycobacterium aurum expressing Mycobacterium tuberculosis H37Rv kas operon in fusion Escherichia coli lacZ gene assessed as increase in beta-galactosidase activity at 50 uM incubated for 12 hrs by lacZ reporter gene assay. Put shortly:
(§1)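 Cells washed, sonicated in PBS pH 7.2; equal Bradford-quantified protein incubated with ONPG (4 mg/ml) 30 min at 37 °C, stopped with Na2CO3, read at 410 nm. Triplicates, experiment repeated twice; isoniazid positive control.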

For data set [4], the system named is Mycolicibacterium aurum. As to the kind of experiment: Inhibition of FAS2 in recombinant Mycobacterium aurum expressing hsp60 promoter in fusion Escherichia coli lacZ gene assessed as increase in beta-galactosidase activity at 50 uM incubated for 12 hrs by lacZ reporter gene assay. On the technique in general: A reporter such as luciferase makes a cellular process visible.

For data set [5], the system named is Mycolicibacterium aurum. As to the kind of experiment: Inhibition of FAS2 in recombinant Mycobacterium aurum expressing hsp60 promoter in fusion Escherichia coli lacZ gene assessed as increase in beta-galactosidase activity at 100 uM incubated for 12 hrs by lacZ reporter gene assay.
Data set [6] relates to Mycolicibacterium aurum. As to the kind of experiment: Inhibition of FAS2 in recombinant Mycobacterium aurum expressing Mycobacterium tuberculosis H37Rv kas operon in fusion Escherichia coli lacZ gene assessed as increase in beta-galactosidase activity at 100 uM incubated for 12 hrs by lacZ reporter gene assay. A digest of the protocol: as §1
Data set [7] concerns Mycolicibacterium aurum. Description: Growth inhibition of Mycobacterium aurum expressing Mycobacterium tuberculosis H37Rv kas operon in fusion Escherichia coli lacZ gene at 50 uM incubated for 12 hrs. The class given is functional. To be noted: read-out: GI.
Data set [8] concerns the target Serine/threonine-protein kinase PknG (Mycobacterium tuberculosis) (UniProt P9WI73). As to the kind of experiment: Inhibition of Mycobacterium tuberculosis recombinant PKnG expressed in Escherichia coli BL21 (DE3) cells using myelin basic protein substrate at 3.125 uM by luciferase activity based ADP-Glo-luminescent kinase assay. Put shortly: (§2)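 6-His-PknG from M. tuberculosis genomic DNA cloned into pTriEx4, expressed in E. coli with 0.8 mM IPTG 4 h at 37 °C, purified by Ni2+-NTA then size exclusion. Compounds dissolved in DMSO; assayed with myelin basic protein substrate; ADP formed measured by ADP-Glo luminescence; AX20017 positive control; dose-response series.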
In general terms: ADP-Glo first removes unused ATP, then detects ADP through luciferase.

Data set [9] has the same target. Description: Inhibition of Mycobacterium tuberculosis recombinant PKnG expressed in Escherichia coli BL21 (DE3) cells using myelin basic protein substrate at 50 uM by luciferase activity based ADP-Glo-luminescent kinase assay. A digest of the protocol:
as §2

The test system of data set [10] is Mycobacterium tuberculosis. Description: Growth inhibition of Mycobacterium tuberculosis H37Rv. It counts as functional.
In data set [11] the target is Serine/threonine-protein kinase PknG (Mycobacterium tuberculosis) (UniProt P9WI73). Description: Inhibition of Mycobacterium tuberculosis recombinant PKnG expressed in Escherichia coli BL21 (DE3) cells using myelin basic protein substrate at 12.5 uM by luciferase activity based ADP-Glo-luminescent kinase assay. A digest of the protocol: as §2
Data set [12] shares this target. As to the kind of experiment: Inhibition of Mycobacterium tuberculosis recombinant PKnG expressed in Escherichia coli BL21 (DE3) cells using myelin basic protein substrate at 6.25 uM by luciferase activity based ADP-Glo-luminescent kinase assay. Put shortly:
as §2

Data set [13] has the same target. Description: Inhibition of Mycobacterium tuberculosis recombinant PKnG expressed in Escherichia coli BL21 (DE3) cells using myelin basic protein substrate at 100 uM by luciferase activity based ADP-Glo-luminescent kinase assay. A digest of the protocol:
as §2

Data set [14] shares this target. Description: Inhibition of Mycobacterium tuberculosis recombinant PKnG expressed in Escherichia coli BL21 (DE3) cells using myelin basic protein substrate at 25 uM by luciferase activity based ADP-Glo-luminescent kinase assay. Put shortly:
as §2

Serine/threonine-protein kinase PknG (Mycobacterium tuberculosis), sequence (P9WI73 whole entry): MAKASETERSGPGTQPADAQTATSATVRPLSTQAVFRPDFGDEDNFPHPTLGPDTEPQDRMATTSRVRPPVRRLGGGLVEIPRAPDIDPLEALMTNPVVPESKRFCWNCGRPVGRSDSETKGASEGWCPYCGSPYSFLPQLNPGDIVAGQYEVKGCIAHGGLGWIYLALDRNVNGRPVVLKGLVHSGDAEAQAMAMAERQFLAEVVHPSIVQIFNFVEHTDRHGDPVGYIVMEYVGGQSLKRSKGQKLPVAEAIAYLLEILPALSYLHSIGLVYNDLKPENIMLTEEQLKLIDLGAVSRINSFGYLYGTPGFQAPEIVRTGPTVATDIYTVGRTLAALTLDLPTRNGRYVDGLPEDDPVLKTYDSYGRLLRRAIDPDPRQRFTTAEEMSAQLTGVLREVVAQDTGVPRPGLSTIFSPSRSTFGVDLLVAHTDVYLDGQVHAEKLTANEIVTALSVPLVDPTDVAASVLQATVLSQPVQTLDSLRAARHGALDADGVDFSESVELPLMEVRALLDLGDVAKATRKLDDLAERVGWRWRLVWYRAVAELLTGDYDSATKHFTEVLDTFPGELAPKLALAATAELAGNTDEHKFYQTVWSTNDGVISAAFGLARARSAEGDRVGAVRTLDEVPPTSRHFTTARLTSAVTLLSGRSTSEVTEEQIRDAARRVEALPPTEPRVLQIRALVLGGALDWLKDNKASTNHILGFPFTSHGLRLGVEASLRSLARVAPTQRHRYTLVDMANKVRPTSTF

For `O=C(/C=C/c1c(F)cccc1Cl)c1ccc(OCc2cn(Cc3ccc(Br)cc3)nn2)cc1O`, the inhibition of growth at 100 µM with Mycolicibacterium aurum [1] is 83%. This compound also yielded a CC50 at 48 h in [2] of 65.8 µM. For the same compound, the inhibition entry in the data set with Mycolicibacterium aurum [3] and in the data set with Mycolicibacterium aurum [6] was “Active” each time. Moreover, the inhibition entry in the data set on Mycolicibacterium aurum [4] and with Mycolicibacterium aurum [5] was “inactive” each time. In the data set on Mycolicibacterium aurum [7], the inhibition of growth at 50 µM was determined as 53.1%.
Turning to `CCCCCCn1cc(COc2ccc3c(c2)OC(c2ccc(Br)cc2)CC3=O)nn1` (configuration not stated), the inhibition of growth at 100 µM with Mycolicibacterium aurum [1] amounted to 75.1%. Further, it took 20.3 µM to reach half-maximal cytotoxicity in data set [2] (CC50 at 48 h). The inhibition result in the data set on Mycolicibacterium aurum [3] and in the data set with Mycolicibacterium aurum [6] was “Active” throughout. For the same compound, the inhibition result in the data set on Mycolicibacterium aurum [4] and in the data set with Mycolicibacterium aurum [5] was “inactive” in each case. The inhibition of growth at 50 µM in the data set with Mycolicibacterium aurum [7] amounted to 68.9%.
`O=C(/C=C/c1ccccc1)c1ccc(OCc2cn(Cc3ccc(Br)cc3)nn2)cc1O`: the inhibition of growth at 100 µM in the data set on Mycolicibacterium aurum [1] was 85.3%. In addition, the CC50 at 48 h in data set [2] worked out at 71.7 µM. In addition, the inhibition entry in the data set on Mycolicibacterium aurum [3] and in the data set with Mycolicibacterium aurum [6] was “Active” in each case. The inhibition entry with Mycolicibacterium aurum [4] and with Mycolicibacterium aurum [5] was “inactive” throughout. The inhibition of growth at 50 µM in the data set on Mycolicibacterium aurum [7] was 53.8%.
Turning to `CCCCCCn1cc(COc2ccc(-c3cc(-c4ccccc4)nc(N)n3)c(O)c2)nn1`, the inhibition came to 0% in data set [8]; 13% in data set [9]; 0% in data set [11]; 0% in data set [12]; 23% in data set [13]; 0% in data set [14]. Besides, the lowest concentration to inhibit growth in [10] (MIC) was 50 µg/mL (≈ 112 µM).
Consider `CCCCCCn1cc(COc2ccc(C(=O)/C=C/c3c(F)cccc3Cl)c(O)c2)nn1`, for which the inhibition of growth at 100 µM in the data set with Mycolicibacterium aurum [1] stood at 79.1%. For the same compound, in [2], the CC50 at 48 h is greater than 100 µM. The inhibition result in the data set with Mycolicibacterium aurum [3] and in the data set with Mycolicibacterium aurum [6] was “Active” each time. The inhibition result in the data set on Mycolicibacterium aurum [4] and with Mycolicibacterium aurum [5] was “inactive” throughout. In the data set with Mycolicibacterium aurum [7], the inhibition of growth at 50 µM was found to be 71.6%.
Take `CC(C)c1ccc(C2CC(=O)c3ccc(OCc4cn(Cc5ccccc5)nn4)cc3O2)cc1` (configuration not stated): the inhibition of growth at 100 µM in the data set on Mycolicibacterium aurum [1] amounted to 79.3%. Further, the midpoint of cytotoxicity in data set [2], the CC50 at 48 h, lay at 23.8 µM. The inhibition entry in the data set on Mycolicibacterium aurum [3] and with Mycolicibacterium aurum [6] was “Active” each time. In addition, the inhibition entry with Mycolicibacterium aurum [4] and in the data set on Mycolicibacterium aurum [5] was “inactive” in each case. In addition, the inhibition of growth at 50 µM with Mycolicibacterium aurum [7] was 54.7%.
Consider `CCCCCCn1cc(COc2ccc3c(c2)OC(c2ccc(OC)cc2)CC3=O)nn1` (configuration not stated), for which, in the data set on Mycolicibacterium aurum [1], the inhibition of growth at 100 µM was 65.7%. In addition, the midpoint of cytotoxicity in data set [2], the CC50 at 48 h, lay at 57.5 µM. Moreover, the inhibition entry in the data set on Mycolicibacterium aurum [3] and with Mycolicibacterium aurum [6] was “Active” in each case. Besides, the inhibition result in the data set on Mycolicibacterium aurum [4] and in the data set with Mycolicibacterium aurum [5] was “inactive” in each case. Further, in the data set with Mycolicibacterium aurum [7], the inhibition of growth at 50 µM came out at 55.9%.
Take `Nc1nc(-c2ccc(OCc3cn(Cc4ccc(Br)cc4)nn3)cc2O)cc(-c2cccc3ccccc23)n1`: the inhibition came out at 0% in data set [8]; 3% in [9]; 0% in data set [11]; 2% in [12]; 34% in data set [13]; 0% in data set [14]. In data set [2], this compound gave a CC50 at 48 h greater than 100 µM.
For `Nc1nc(-c2ccc(OCc3cn(Cc4ccccc4)nn3)cc2O)cc(-c2cccc3ccccc23)n1`, the inhibition in data set [8] worked out at 0%; in data set [9] it was 25%; in data set [11], 11%; in data set [12] it was 9%; in data set [13], 35%; in data set [14] it was 7%. Besides, in [2], the 50% cytotoxic concentration (CC50) at 48 h came to 71.3 µM.
With `O=C(/C=C/c1ccccc1)c1ccc(OCc2cn(Cc3ccccc3)nn2)cc1O`, the inhibition of growth at 100 µM in the data set with Mycolicibacterium aurum [1] was 88%. In addition, the midpoint of cytotoxicity in data set [2], the CC50 at 48 h, lay at 80 µM. For the same compound, the inhibition entry in the data set with Mycolicibacterium aurum [3] and with Mycolicibacterium aurum [6] was “Active” throughout. The inhibition entry in the data set with Mycolicibacterium aurum [4] and with Mycolicibacterium aurum [5] was “inactive” throughout. In addition, in the data set on Mycolicibacterium aurum [7], the inhibition of growth at 50 µM is 49.9%.
For the compound `COc1ccc(-c2cc(-c3ccc(OCc4cn(Cc5ccccc5)nn4)cc3O)nc(N)n2)cc1`, the inhibition came out at 6% in [8]; 43% in [9]; 10% in data set [11]; 0% in data set [12]; 43% in [13]; 9% in data set [14]. The half-maximal cytotoxic concentration (CC50) at 48 h in data set [2] stood at 42.7 µM.

One may read the CC50 as the concentration giving 50% cytotoxicity. Lower therefore signals greater toxicity to the cells. What is called inhibition is the percentage by which the read-out fell short of the control. The MIC is the lowest concentration found to suppress growth.
